{"data": "Published values pooled from the literature", "target": "Tyrosine-protein kinase Srms (SRMS, Homo sapiens, UniProt Q9H3Y6)", "note": "Each line is one published result; the experiments were not run side by side."}
{"Compound": "Cn1cncc1[C@@](O)(COc1ccc(C#N)cc1-c1ccc(OC(F)(F)F)cc1)c1ccc(C#N)cc1", "test": "cell-free assay, competition with immobilised ligand", "setting": "1 µM", "endpoint": "remaining binding", "result": "100%"}
{"Compound": "Cn1cc(-c2cc(F)cc(N3CCn4c(cc5c4CCCC5)C3=O)c2CO)cc(Nc2ccc(N3CCN(C4COC4)CC3)cn2)c1=O", "test": "enzyme activity, inhibitor", "setting": "0.1 µM", "endpoint": "inhibition", "result": "17%"}
{"Compound": "Cc1nn(C)cc1-c1nc2c(N3CCN(Cc4ccc(Cl)cc4)CC3)c(Cl)cnc2[nH]1", "test": "binding, competition with immobilised ligand", "setting": "1 µM", "endpoint": "remaining binding", "result": "100%"}
{"Compound": "N#CC1(c2ccccn2)CCN(Cc2cc(C(=O)O)c(=O)n3ccccc23)CC1", "test": "cell-free assay, competition with immobilised ligand", "setting": "1 µM", "endpoint": "remaining binding", "result": "93%"}
{"Compound": "COc1ncccc1-c1cnn2ccc(N3CCN(C(=O)OC(C)C)CC3)nc12", "test": "binding, competition with immobilised ligand", "setting": "1 µM", "endpoint": "remaining binding", "result": "78%"}
{"Compound": "Nc1ncc(-c2nc(N3CCOCC3)nc(N3CCOCC3)n2)c(C(F)F)n1", "test": "cell-free assay, competition with immobilised ligand", "setting": "10 µM", "endpoint": "remaining binding", "result": "88%"}
{"Compound": "Cn1cc(-c2cccc(N3CCc4c(sc5c4CC(C)(C)C5)C3=O)c2CO)cc(Nc2ccncn2)c1=O", "test": "enzyme activity, inhibitor", "setting": "1 µM", "endpoint": "inhibition", "result": "-3%"}
{"Compound": "O=c1[nH]c2ccccc2n1C1CCN(Cc2ccc(-c3[nH]c4cc5ncnc5cc4nc3-c3ccccc3)cc2)CC1", "test": "cell-free assay", "setting": "0.5 µM", "endpoint": "remaining signal", "result": "93.1%"}
